This note sets out measurements from the RNAGym collection of RNA variant scans (doi:10.1126/science.aae0568).

Variants at the floor of the assay were thinned out. Where only a bound is given, the exact number is not on record here.

The labels stand for the following.
B1: tRNA (parent)
chain: GUUCCGUUGGCGUAAUGGUAACGCGUCUCCCUCCUAAGGAGAAGACUGCGGGUUCGAGUCCCGUACGGAACG

Variants of B1 are the subject of the series. Put plainly: yeast fitness relative to wild type (ratio to wild type); higher = fitter; tRNA-Arg(CCU), competitive growth, 37 C, YPD. The method in brief:
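For this measurement, the tRNA-Arg(CCU) gene was varied by chemical synthesis at a 3% per-site mutation rate across 69 sites, and each variant was placed at the native genomic locus in Saccharomyces cerevisiae. The pooled strains went through a 24-hour competition in YPD at 37°C in six parallel replicates, with amplicons from start and end populations read by 100-nucleotide paired-end sequencing. Darwinian fitness relative to wild type followed from the change in each genotype's frequency. Genotypes needed ≥ 100 starting reads, and estimates < 0.5 were set to 0.5.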
Take U3G C24U C31U: the yeast fitness is 0.793. Take U3C U19G A43U A65G G68A: the yeast fitness was ≤ 0.5. For the variant U3G C55A, the yeast fitness was determined as 0.644. Turning to U3G C5G U19C C66U, the yeast fitness was 0.57. Regarding U3G C4A, the yeast fitness amounted to 0.949. For U3G C5U U26A A45C U59C, the yeast fitness was ≤ 0.5. U3G G18A U28A: the yeast fitness worked out at 0.613. Turning to U3C U32G C61A C62A, the yeast fitness turned out to be 0.53. For U3G C11U U64C, the yeast fitness was ≤ 0.5. For U3C U7A C27A, the yeast fitness was ≤ 0.5. Consider U3C U32C A65U G68A, for which the yeast fitness was ≤ 0.5. Regarding U3G G10C U26C, the yeast fitness is ≤ 0.5. U3C U8A U19A: the yeast fitness stood at 0.63.

With U3C U13A A20C C30A C31A U54A C55U, the yeast fitness was ≤ 0.5.

For the variant U3G C46U U59A, the yeast fitness is 0.562. For U3G C24U G58A U59A A65U, the yeast fitness came out at 0.514. Next, U3G A40G C46A: 0.665. As for U3C U8G U32A C33G C62U A65G, the yeast fitness was ≤ 0.5. U3C U32A: the yeast fitness turned out to be 0.817.

Consider U3G C5U G10A C31U G41C A43C, for which the yeast fitness is ≤ 0.5. As for U3G A45G A65G, the yeast fitness was determined as 0.729. Under U3C U26C G44C U54A stands ≤ 0.5; under U3C U7A, 0.772; under U3G G17A C27G C33U A45G, ≤ 0.5. Turning to U3G C11U U35A G38A C66U, the yeast fitness is ≤ 0.5.

With U3G C31A G50A G67A, the yeast fitness was ≤ 0.5. As to U3G, the yeast fitness was 0.978.

For the variant U3G G18A, the yeast fitness was 0.694. For the variant U3C U32G A40C G41A, the yeast fitness is ≤ 0.5.

For U3G A15G A21U G48A, the yeast fitness was ≤ 0.5.

For the variant U3G C5G G10A C30A C31G C49A C60U G67A, the yeast fitness came to 0.572. Regarding U3G C29A, the yeast fitness was 0.533. Next, U3G C11U U47A G48C: 0.675. Consider U3G C22U A57G C60A, for which the yeast fitness was ≤ 0.5. Consider U3C U16C C49G, for which the yeast fitness was ≤ 0.5. On to U3G A15G A21U C24U G38A C61G C66U A69U, for which the yeast fitness was ≤ 0.5. U3G C5G C11U C29U U32C: the yeast fitness was ≤ 0.5. For the variant U3G A14G A43U U54A A57C, the yeast fitness was ≤ 0.5. On to U3G A21G A57C, for which the yeast fitness was ≤ 0.5.

Consider U3G A45G A57G, for which the yeast fitness is 0.717. Next, U3G C60A C66U: ≤ 0.5. As for U3C U54C G67C, the yeast fitness is ≤ 0.5. Next, U3G A20C: 0.987; U3G C5U A65U: 0.651. As to U3G C24U U28C, the yeast fitness is 0.599. Next, U3G A15U C46G C61A: ≤ 0.5. Next, U3C U13A C31U G41A: 0.524.

U3G G9C: the yeast fitness was found to be 0.573. U3C U19G A21C U32A A37U: the yeast fitness is ≤ 0.5. In the case of U3G C4A G12A C29A C30G, the yeast fitness came to 0.556. Regarding U3G C34G C62U, the yeast fitness was ≤ 0.5. In the case of U3G C11G, the yeast fitness was 0.556.

In the case of U3G C11U, the yeast fitness amounted to 0.748. For U3C U26C C30U A37G C61A, the yeast fitness was ≤ 0.5. Turning to U3G G17A C30U A69U, the yeast fitness was ≤ 0.5. As to U3G C22A G25C C33U, the yeast fitness came to 0.606. Consider U3G C4U C22A, for which the yeast fitness is ≤ 0.5. Under U3G A20G C49U stands ≤ 0.5; under U3G A40U A45U, 0.585. For U3G C5U G39C U47A, the yeast fitness is 0.538. Take U3C U16G U19A A43U A57U: the yeast fitness is ≤ 0.5. Under U3G C33U stands 0.691; under U3G G17C C33A U53G U54A, ≤ 0.5; under U3G C24U C31U A69U, 0.839. Turning to U3G G9C C33G C46U, the yeast fitness is ≤ 0.5. U3G C11U A21U G44C A57U: the yeast fitness was ≤ 0.5. Consider U3G A14G C62G A69G, for which the yeast fitness was ≤ 0.5. On to U3G A42G C62G, for which the yeast fitness was ≤ 0.5.

As to U3G A69C, the yeast fitness stood at 0.867. As to U3C U7A C29A G58A C61G A70U, the yeast fitness is 0.531. U3G C30U A43U G48C G68C: the yeast fitness is ≤ 0.5.

In the case of U3G C5G C11U C29U U32C C60U, the yeast fitness was ≤ 0.5. Take U3C U7C G41A A42C G50C A70G: the yeast fitness was ≤ 0.5. Regarding U3G C33U A42G C61A, the yeast fitness was 0.538. As for U3G C11U U19C A20U A42C A65C, the yeast fitness was ≤ 0.5.

Regarding U3G A37U U54C G58A C66U, the yeast fitness is ≤ 0.5. U3G G44C: the yeast fitness stood at 0.739. Consider U3C U8A A15C C31G C49U A57U G67C, for which the yeast fitness is ≤ 0.5. In the case of U3G C30G C49U, the yeast fitness is ≤ 0.5. As to U3C U7A A42C C49U C55U, the yeast fitness was ≤ 0.5.

As for U3G A15U C61A, the yeast fitness was ≤ 0.5. Turning to U3G G25A A45C A69U, the yeast fitness came out at 0.814. As for U3G A15G C24G G50A C55U, the yeast fitness turned out to be 0.613. U3G C24U C27G C30A A65U A69U: the yeast fitness is ≤ 0.5.

Regarding U3G A21C G51A, the yeast fitness came to 0.605. On to U3G C31A G41A, for which the yeast fitness is ≤ 0.5. With U3G A14G C62A, the yeast fitness is 0.603. In the case of U3G C5A G63A, the yeast fitness is ≤ 0.5. Take U3G C5U A70G: the yeast fitness was ≤ 0.5. On to U3G G6A A15G C34A A70G, for which the yeast fitness is ≤ 0.5. In the case of U3C U8A C66A, the yeast fitness turned out to be 0.529. Turning to U3G C5U C30U A40U C49U, the yeast fitness was ≤ 0.5. For the variant U3C U7C U8A A15U G50A U53A, the yeast fitness was ≤ 0.5. In the case of U3G C29G A45G, the yeast fitness is 0.594.

In the case of U3C U28G A57C, the yeast fitness was ≤ 0.5. Regarding U3C U19A C22U, the yeast fitness worked out at 0.558. With U3G C5U G51A, the yeast fitness is ≤ 0.5.

In the case of U3G C5U G10A G18C C24U A45C, the yeast fitness turned out to be 0.553. Next, U3G C4U U35A G58A G67A: ≤ 0.5; U3G G6A G17C C31G: ≤ 0.5; U3G A14C C24G C60U U64A: ≤ 0.5. Under U3G A70C stands 0.897. Consider U3G C11U U19C A20U A42C C49U G56C, for which the yeast fitness is ≤ 0.5. For U3G C11U C46U C61G, the yeast fitness is ≤ 0.5. Consider U3G C4A G6A U35C, for which the yeast fitness is ≤ 0.5. Next, U3G A15U A36G: ≤ 0.5; U3G C22A C24U U35G A45U A65U A70U: ≤ 0.5; U3C U8G U32A C33G: ≤ 0.5.

For U3C U35C A57G, the yeast fitness was 0.541. On to U3G C62G, for which the yeast fitness was found to be 0.739. For U3G C62U, the yeast fitness was 0.873.

As for U3G C11G A65U C66U, the yeast fitness is ≤ 0.5.

Consider U3G C11U G17A U19C A20U A42C A65C A69U, for which the yeast fitness was ≤ 0.5. Turning to U3C U19G C61U, the yeast fitness was ≤ 0.5. In the case of U3G C24A G58A, the yeast fitness is ≤ 0.5. Next, U3G G12C U19C C60U: ≤ 0.5. For U3C G68U, the yeast fitness amounted to 0.857. Consider U3G C27A, for which the yeast fitness came out at 0.633. Next, U3C U26A C31U: 1.02.

On to U3G G6A A14G G38C G41C A57C, for which the yeast fitness turned out to be 0.62. Next, U3G A37G: 0.724.

As for U3C U8G A20G C24G, the yeast fitness was ≤ 0.5. With U3C U28A U35C A37C G56C A57G G68U, the yeast fitness was ≤ 0.5. Next, U3C U13C G17A C24U G52A: ≤ 0.5; U3G A43G: 0.936; U3G C4A G9A G56A C61G: ≤ 0.5. Next, U3G C5G A20C A43C: 0.557. Consider U3G G17C A42U C62U, for which the yeast fitness is ≤ 0.5.

With U3G A43G A65U, the yeast fitness is 0.701.

Regarding U3G C31U, the yeast fitness stood at 1. For the variant U3G C27G G50C, the yeast fitness is ≤ 0.5. Regarding U3C U19C C34U U53C, the yeast fitness was ≤ 0.5.

Take U3G C30U G48A: the yeast fitness is ≤ 0.5. Regarding U3G C11G C34U C55U, the yeast fitness is ≤ 0.5.

For the variant U3G C30G A40C C46U C49U G68C, the yeast fitness was ≤ 0.5. Under U3C U59C stands 0.961; under U3C U7G G38C, ≤ 0.5; under U3G C66A, 0.591. Take U3G C66G: the yeast fitness came to 0.712. As for U3C U16C G44A A45U C60A, the yeast fitness was ≤ 0.5.

As to U3G G17C C31A U35C A45U, the yeast fitness was ≤ 0.5. With U3G G39A A40G A57U C66U, the yeast fitness is ≤ 0.5. Consider U3G C4U U35A G58A, for which the yeast fitness is ≤ 0.5. Take U3G C5U G10A C55U: the yeast fitness is ≤ 0.5. With U3G C62U A70U, the yeast fitness amounted to 0.551. Turning to U3C U7A G44C C61U C62U G63C C66U A69G, the yeast fitness was ≤ 0.5. For U3C U8C C27G C33A, the yeast fitness was ≤ 0.5. Consider U3G C11U U19C A20U A42C A65C A69U, for which the yeast fitness worked out at 0.537. For U3C U8G U32A C33G A43U C61U C62U, the yeast fitness is ≤ 0.5. For the variant U3G C4A A40U C62U G63C, the yeast fitness was ≤ 0.5.

Regarding U3C U32C C33U A42U, the yeast fitness was determined as 0.563.

As to U3C U19G C27G C33G U53G, the yeast fitness amounted to 0.578. For U3C U19A A65G, the yeast fitness stood at 0.796. With U3G A14G C30U G48C G68C, the yeast fitness was ≤ 0.5. As to U3G A65U, the yeast fitness came to 0.855. Next, U3G A14U C30U C55A: ≤ 0.5; U3G C46A: 0.802.

On to U3G C46U, for which the yeast fitness is 0.903. As for U3G A45C G63A A69U, the yeast fitness was determined as 0.831. Regarding U3C U19A C27U, the yeast fitness amounted to 0.696. With U3C U16C C30G C31G A37U G56C, the yeast fitness was ≤ 0.5. Consider U3G C11U G68A, for which the yeast fitness was ≤ 0.5. Under U3C U8A G25A A45G stands 0.578; under U3C U53A, 0.664. Take U3G C5U U26A: the yeast fitness is ≤ 0.5. For U3G C5U U26A G38A C62U A70U, the yeast fitness is ≤ 0.5. Turning to U3C U19A C27G C62U, the yeast fitness was ≤ 0.5.
